Measured values of several laboratories.
Protocols differ between the studies behind these lines.
Cell line: MCF7
Observed: cell growth or viability

| SMILES | test | setting | IC50 |
| --- | --- | --- | --- |
| CC(C)C(=O)Nc1ccc([N+](=O)[O-])c(C(F)(F)F)c1 | CCK-8 | 48 h | 39 µM |
| Oc1ccc(-c2csc(Nc3ccc4c(O)ncnc4c3)n2)cc1 | MTT |  | 7.43 µM |
| COc1cccc(C(c2c(N)nc(SCC(N)=O)[nH]c2=O)c2c(N)nc(SCC(N)=O)[nH]c2=O)c1 | MTT | 72 h | > 100 µM |
| Fc1cccc(Cl)c1-c1nc2ccccc2[nH]1 | MTT | 48 h | > 100 µM |
| Nc1ccc(-c2csc(Nc3ccc4c(O)ncnc4c3)n2)cc1 | MTT |  | 8.29 µM |
| CN(C)C/C=C/C(=O)Nc1cc2c(Nc3ccc(F)c(Cl)c3)ncnc2cc1O[C@H]1CCOC1 | MTT | 72 h | 1.8 µM |
| O=C(O)c1ccc(-n2nc(Oc3ccccc3)nc2/N=C/c2cc([N+](=O)[O-])ccc2O)cc1 | MTT |  | 21.6 µM |
| O=Cc1ccc(-c2ccc3ncnc(Nc4cccc(C(F)(F)F)c4)c3c2)cc1 | MTT | 24 h | 15.5 µM |
| Clc1ccc(C[n+]2cn(CCc3ccccc3)c3ccccc32)cc1 | MTT | 72 h | 13 µM |
| CSc1nc(N)n(-c2ccc(C(=O)O)cc2)n1 | MTT |  | 32.9 µM |
| CSc1ccc(-c2nc3ccccc3[nH]2)cc1 | MTT | 48 h | 33.2 µM |
| COc1ccc(-c2nn(-c3ccc(S(C)(=O)=O)cc3)cc2C=N/N=c2\[nH]c(-c3ccc([N+](=O)[O-])cc3)cs2)cc1 | MTT | 48 h | 2.15 µM |
| CCOc1cc(OCC)cc(C(=O)O[C@@H]2CN3Cc4c(cc5c(c4OC)OCO5)[C@@]24C=C[C@H](OC)C[C@@H]34)c1 | WST-1 |  | 6.3 µM |
| O=c1cc(-c2ccc(O)c(O)c2)oc2cc(O)cc(O)c12 | WST-1 | 48 h | 13.4 µM |
| O=S(=O)(Cc1ccccc1)NN=Cc1cn(CCN2CCOCC2)c2ccccc12 | MTT | 48 h | 62.5 µM |
| COc1cc2ncnc(Nc3ccc(F)c(Cl)c3)c2cc1NC(=O)N/N=C/c1cccn1CCCN1CCCCC1 | MTT | 72 h | 2.81 µM |
| Cc1ccc2nc(-c3ccccc3O)[nH]c2c1 | MTT | 48 h | 18 µM |
| O=S(=O)(NN=Cc1cn(CCN2CCOCC2)c2ccccc12)c1cccc2ncccc12 | MTT | 48 h | 79.1 µM |
| O=C(NC(=S)NC1CCCCC1)c1ccc2ccccc2c1 |  | 48 h | 5.22 µM |
| CC(=O)O[C@H]1C(=O)[C@@]2(C)[C@H]([C@H](OC(=O)c3ccccc3)[C@]3(O)C[C@H](OC(=O)[C@H](O)[C@@H](NC(=O)c4ccccc4)c4ccccc4)C(C)=C1C3(C)C)[C@]1(OC(C)=O)CO[C@@H]1C[C@@H]2O |  | 72 h | 0.011 µM |
| CCN(CC)CCn1cccc1/C=N/NC(=O)Nc1cc2c(Nc3ccc(F)c(Cl)c3)ncnc2cc1OC | MTT | 72 h | 0.57 µM |
| Cc1ccc2nc(-c3ccc(Cl)c(Cl)c3)n(Cc3ccccc3)c2c1 | MTT |  | 80.5 µM |
| CCN(CC)CCCn1cccc1/C=N/NC(=O)Nc1cc2c(Nc3ccc(F)c(Cl)c3)ncnc2cc1OC | MTT | 72 h | 2.43 µM |
| c1ccc(-c2ccccn2)nc1 | MTT | 48 h | > 50 µM |
| COc1cc2ncnc(Nc3ccc(F)c(Cl)c3)c2cc1NC(=O)N/N=C/c1cccn1CCN1CCOCC1 | MTT | 72 h | 1.17 µM |

| SMILES | test | setting | IC50 |
| --- | --- | --- | --- |
| COC(=O)/C=C1\S/C(=N\C(=O)c2ccc3ccccc3c2)N(C2CCCCC2)C1=O |  | 48 h | 14.3 µM |
| COC(=O)c1ccc(-n2nc(SC)nc2N)cc1 | MTT |  | 23.4 µM |
| O=C1C[C@@H](c2ccc(O)cc2)Oc2cc(O)cc(O)c21 | MTT | 48 h | 4.75 µM |
| CC(C)Cc1ccc(-c2nn(-c3ccc(S(C)(=O)=O)cc3)cc2/C=N\N=C2/NC(=O)CS2)cc1 | MTT | 48 h | 6.25 µM |
| O=S(=O)(NN=Cc1cn(CCN2CCOCC2)c2ccccc12)c1ccc(-c2ccccc2)cc1 | MTT | 48 h | 17.3 µM |
| O=c1cc(CO)occ1[O-].[Cl-].[W+4].c1cc[cH-]c1.c1cc[cH-]c1 | MTT |  | 590 µM |
| COc1cc2ncnc(Nc3ccc(F)c(Cl)c3)c2cc1NC(=O)N/N=C/c1cccn1CCN1CCCCC1 | MTT | 72 h | 2.18 µM |
| O=c1ccn(Cc2cn(-c3c4ccccc4nc4ccccc34)nn2)c(=O)[nH]1 | MTT |  | 10.9 µM |
| COc1cc2ncnc(Nc3ccc(F)c(Cl)c3)c2cc1NC(=O)N/N=C/CN1CCOCC1 | MTT | 72 h | 7.43 µM |
| COc1ccc(-c2ccc3ncnc(Nc4cccc(C(F)(F)F)c4)c3c2)cc1 | MTT | 24 h | 11.7 µM |
| COc1cc(OC)c(/C=C/S(=O)(=O)Nc2ccc(OC)c(N)c2)c(OC)c1 | trypan blue | 96 h | 0.004 µM |
| Cc1ccc2nc(-c3cc(Br)ccc3O)[nH]c2c1 | MTT | 48 h | 4.37 µM |
| O=C(/N=C1\SCC(=O)N1C1CCCCC1)c1ccc2ccccc2c1 |  | 48 h | 7.96 µM |
| O=C(CCl)Nc1ccc2c(Nc3cccc(C(F)(F)F)c3)ncnc2c1 | MTT | 24 h | 7.78 µM |
| COc1cc2ncnc(Nc3ccc(F)c(Cl)c3)c2cc1NC(=O)N/N=C/c1cccn1CCN1CCCC1 | MTT | 72 h | 2.45 µM |
| Cc1ccc2nc(-c3ccc(N(C)C)cc3)[nH]c2c1 | MTT | 48 h | 47.7 µM |
| Clc1ccnc2c1ccc1c(Cl)ccnc12 | MTT | 48 h | > 50 µM |
| CCOc1ccc(-c2nc3ccccc3n2Cc2ccccc2)cc1 | MTT |  | 40.1 µM |
| CC(=O)CC(=O)[c-]1cccc1.[Fe+2].c1cc[cH-]c1 | MTT | 96 h | 54 µM |
| Cc1ccc2nc(-c3ccccc3Cl)[nH]c2c1 | MTT | 48 h | > 100 µM |
| Cc1ccc(-c2csc(Nc3ccc4c(O)ncnc4c3)n2)cc1 | MTT |  | 6.28 µM |
| CS(=O)(=O)c1ccc(-n2cc(C=N/N=c3\[nH]c(-c4ccc(Br)cc4)cs3)c(-c3ccc([N+](=O)[O-])cc3)n2)cc1 | MTT | 48 h | 19.9 µM |
| CCN(CC)C/C=N/NC(=O)Nc1cc2c(Nc3ccc(F)c(Cl)c3)ncnc2cc1O[C@H]1CCOC1 | MTT | 72 h | 2.34 µM |
| CC/C(=C(\c1ccc(O)cc1)c1ccc(OCCNC)cc1)c1ccccc1 |  | 5 days | 0.675 µM |
